From PubChem
Platelet DG rel = modulates dense granule release in human platelets. inhibition, %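 (compounds screened at 7.5 µM in platelet-rich plasma)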. 0.22% of 300,000 active. human platelet-rich plasma, SFLLRN dense granule ATP release, luminescence. AID 1663;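 active means mean replicate score, as percent of positive control, at or above 50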
TRPC4 block = inhibitors of mouse TRPC4 channel; 0.39% of 300,000 active; Q9QUQ5; HEK293 TRPC4beta/mu-opioid, DAMGO-evoked Fluo4 calcium flux; hits give low values; B-score at 10 µM; AID 2247;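 active means B-score over 3 SD under the library average, no early fluorescence shift, positive overall ratio signal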
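Material: HEK293 cells with stable TRPC4beta plus mu-opioid receptor expression; probe or stimulus: DAMGO in two steps, submaximal then maximal; technique: Fluo4 calcium fluorescence by kinetic imaging, 5 s 1 Hz baseline; measure: integrated fluorescence ratio relative to baseline, converted to per-well B score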
TRPC6 inh = blocks the mouse TRPC6 cation channel; Q61143; B-score at 10 µM; HEK293-TRPC6, membrane potential dye, ACh-evoked depolarization; hits give low values; 1.1% of 310,000 active; AID 2553;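 active means B-score under library mean minus 3 SD, initial fluorescence not abnormally high, positive integrated signal ratio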;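 further: B-score derived from integrated fluorescence ratio over the kinetic read; more negative B-score means stronger inhibition of depolarization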
TRPC4 act = TRPC4 (mouse) channel activation | Q9QUQ5 | HEK293 TRPC4beta/mu-opioid, Fluo4 calcium fluorescence; hits give high values | B-score at 10 µM | 0.49% of 310,000 active;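 active means B-score above 5 SD of library B-scores, and initial fluorescence ratio not above library mean plus 5 SD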;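 further: positive B-score marks a calcium rise read as TRPC4 activation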
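Incubation: 45 min room-temperature Fluo4 loading, 110 s read / System: HEK293 cells stably co-expressing mouse TRPC4beta and mu-opioid receptor / Signal: Fluo4 fluorescence, kinetic / Control set: buffer (low) and maximal DAMGO (high) / Measure: integrated baseline-normalised fluorescence ratio, converted to per-well B score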
TRPC4 PAM = allosteric potentiators of mouse TRPC4 channel. B-score at 10 µM. Q9QUQ5. HEK293 TRPC4beta/mu-opioid, DAMGO EC20, Fluo-4 Ca2+ flux; hits give high values. 0.42% of 310,000 active. AID 2227;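 active means B-score of calcium response area above 5 SD of library B-scores, with initial fluorescence ratio within 5 SD of library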;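 further: B-score of integrated fluorescence ratio over time as area under calcium response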
TRPC6 activator = activators of mouse TRPC6 channel; B-score at 10 µM; HEK293-TRPC6 membrane potential dye fluorescence; hits give high values; 0.13% of 310,000 active; AID 2550;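 active means B-score of the integrated fluorescence ratio above library mean plus 3 SD, and starting fluorescence ratio within library mean plus 5 SD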;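 further: higher score means more depolarization so channel activation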
TRPC4 sel inh 2 = second selectivity test of TRPC6 inhibitors: effect on mouse TRPC4. shares compounds with TRPC6 inh. HEK293 TRPC4/MOR, membrane potential dye fluorescence; channel activated by saturating DAMGO dose. inhibition, % at 10 µM. 42% of 920 active;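 active means compounds whose fluorescence signal differed from control wells by over 3 SD, either direction, in both duplicate plates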
TRPC4 spec = mouse TRPC4 off-target activity of TRPC6 inhibitors | activity change, negative = inhibition, % at 10 µM | HEK293 TRPC4/mu-opioid, membrane potential fluorescence | shares compounds with TRPC6 inh | AID 2777 | 61% of 920 active;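 active means rise or fall in signal beyond 3 SD of buffer-only wells in both replicate plates, either sign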;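 further: integrated kinetic ratio of fluorescence range over baseline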
HEK293 MPD ctr 2-1 = second check of TRPC6 inhibitor effects in parental HEK293 cells; parental HEK293 membrane potential dye fluorescence; maximal acetylcholine challenge after compound addition; shares compounds with TRPC6 inh; 31% of 920 active; signal change vs control, % at 10 µM; AID 2779;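 active means membrane potential signal moving either way by over 3 SD of the maximum-effect control, in both duplicate plates, meaning non-specific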
HEK293 MPD ctr-1 = counter-screen for TRPC6 inhibitors: effect in parental HEK293 cells; parental HEK293 membrane potential dye fluorescence; shares compounds with TRPC6 inh; 60% of 920 active; membrane potential signal change, % at 10 µM;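 active means membrane potential signal shifting up or down by more than 3 SD of buffer-only wells, on both duplicate plates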
HEK293 MPD ctr-2 = checks TRPC6 modulator effects in parental HEK293 cells; shares compounds with TRPC6 inh; membrane potential dye fluorescence; membrane potential signal change, % at 10 µM; 51% of 2,400 active; AID 488924;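 active means membrane potential signal moves up or down beyond 5 SD from buffer-only wells, on both duplicate plates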
HEK293 MPD ctr 2-2 = parental HEK293 nonspecific activity of TRPC6 modulators, second screen; 14% of 2,400 active; AID 488926; membrane potential dye fluorescence; after compound, maximal acetylcholine stimulation; inhibition, % at 10 µM; shares compounds with TRPC6 inh;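 active means membrane potential signal drops by more than 5 SD from the mean control signal, in both duplicate plates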;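 further: plate controls were acetylcholine ECmax control wells for no effect and buffer only wells for full effect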
TRPC4 ctr mod = selectivity of TRPC6 modulators against mouse TRPC4. HEK293 TRPC4/mu-opioid, membrane potential fluorescence. shares compounds with TRPC6 inh. percent change from control (negative = decrease, positive = increase), % at 10 µM. 69% of 2,400 active;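 active means membrane potential signal moved up or down beyond 5 SD of buffer control wells, in both duplicate plates, actives on both sides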;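 further: plate controls were assay buffer wells for no effect and DAMGO maximal-effect wells for full effect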
TRPC4 ctr inh 2 = second check of whether TRPC6 modulators also affect mouse TRPC4. 55% of 2,400 active. shares compounds with TRPC6 inh. HEK293 TRPC4/mu-opioid, membrane potential dye fluorescence; stimulated with maximal-effect DAMGO. inhibition, % at 10 µM;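 active means drop in membrane potential signal beyond 5 SD of the control wells in both duplicate plates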;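 further: TRPC4 counter screen for TRPC6 hits run under conditions tuned for TRPC6 not TRPC4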
TRPC6 block conf = confirmation of mouse TRPC6 inhibitors. AID 488960. 43% of 3,300 active. shares compounds with TRPC6 inh. HEK293-TRPC6, membrane potential dye, ACh-evoked depolarization. inhibition, % at 10 µM;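 active means fluorescence ratio falls more than 5 SD below the full-stimulation control mean, in both duplicate runs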;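 further: integrated fluorescence ratio of peak minus minimum over baseline after agonist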
TRPC6 act conf = confirmation of mouse TRPC6 activators; shares compounds with TRPC6 inh; HEK293-TRPC6 membrane potential dye fluorescence, FDSS; AID 488961; activation, % at 10 µM; 11% of 2,800 active;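 active means ratio signal rise beyond 5 SD above unstimulated control wells' mean, seen in both duplicate runs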;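 further: plate controls were buffer EC0 wells for no effect and acetylcholine ECmax response for full effect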
An asterisk follows results filed as active; i = inactive; . = no result shown. This is a sample that favours compounds with a hit; in the whole collection about 2.5% have one here.

SMILES	Platelet DG rel	TRPC4 block	TRPC6 inh	TRPC4 act	TRPC4 PAM	TRPC6 activator	HEK293 MPD ctr-2	HEK293 MPD ctr 2-2	TRPC4 ctr mod	TRPC4 ctr inh 2	TRPC6 block conf	TRPC6 act conf	others
O=C(Nc1nnc(C2=COCCO2)o1)c1cccc([N+](=O)[O-])c1	11	i	i	i	i	i	.	.	.	.	.	.
Cc1cc(=O)[nH]c(N2CCN(C(=O)c3ccco3)CC2)n1	5	i	i	i	i	i	.	.	.	.	.	.
CN1CCN(c2ccc([N+](=O)[O-])cc2NC(=O)c2ccccc2)CC1	-3	i	-6.4*	i	i	i	-323%*	i	-50%*	36%*	i	i
COc1ccc(CNc2nc3ccccc3n2CCN2CCCCC2)cc1	14	i	i	i	i	i	.	.	.	.	.	.
COc1ccc(C(C(=O)NC(C)(C)C)N(C(=O)CCC(=O)Nc2cc(C)on2)c2cccc(C)c2C)cc1 (stereo unspecified)	1	i	i	i	i	i	.	.	.	.	.	.
CCCCNC(=O)CCn1nc(-c2ccccc2)c2ccccc2c1=O	-8	i	-7.9*	i	i	i	.	.	.	.	i	.	TRPC4 sel inh 2=i;TRPC4 spec=7.5%*;HEK293 MPD ctr 2-1=i;HEK293 MPD ctr-1=5.7%*
O=C(c1c(O)c2ccccc2oc1=O)C1CCCCC1	2	i	i	i	i	i	.	.	.	.	.	.
C=CCOc1ccc(Cl)cc1CNC1CCCC1	1	-6*	-7.3*	i	i	i	321%*	83%*	76%*	91%*	72%*	.
Cc1ccc([N+](=O)[O-])cc1N=C1C(=O)Nc2ccccc21	9	i	i	i	i	i	.	.	.	.	.	.
CC1CCCCN1S(=O)(=O)c1cnc(Cl)c(Br)c1 (stereo unspecified)	12	i	i	i	i	18*	i	i	i	i	.	164%*
COc1ccccc1CNC1CCCc2ccccc21 (stereo unspecified)	-1	i	-7.4*	i	i	i	.	.	.	.	65%*	.	TRPC4 sel inh 2=i;TRPC4 spec=20%*;HEK293 MPD ctr 2-1=i;HEK293 MPD ctr-1=9.1%*
Cc1cccc(C)c1NC(=O)c1cccnc1	1	i	-6.3*	i	i	i	i	i	i	i	i	i
Cc1nn(CCCC(=O)NCc2ccco2)c(=O)c2nn(-c3ccccc3)c(C)c12	-7	i	i	i	i	i	.	.	.	.	.	.
Cc1c(C)[n+](=O)c2c(n1[O-])CCCCC2	-6	i	-7.7*	i	i	i	.	.	.	.	i	i	TRPC4 sel inh 2=i;TRPC4 spec=i;HEK293 MPD ctr 2-1=i;HEK293 MPD ctr-1=i
Cc1cc(N2CCN(c3nc(-c4ccccc4)cs3)CC2)c2ccccc2n1	-7	i	i	i	i	i	.	.	.	.	.	.
COc1cc2ccccc2cc1C(=O)N(CCN(C)C)c1nc2c(C)cccc2s1	5	i	i	i	i	i	.	.	.	.	.	.
COc1cc(NC2=Nc3cccc4cccc2c34)cc(OC)c1OC	13	i	-5.1*	i	i	i	i	i	i	32%*	i	i
Cc1nnc(SCCn2c(N3CCN(C)CC3)nc3c2c(=O)[nH]c(=O)n3C)s1	2	i	-10*	i	i	i	.	.	.	.	69%*	i	TRPC4 sel inh 2=74%*;TRPC4 spec=-36%*;HEK293 MPD ctr 2-1=i;HEK293 MPD ctr-1=-592%*
CC(C)(C)n1nnnc1C(c1cccs1)N(Cc1ccc(Cl)cc1)CC1CCCO1 (stereo unspecified)	0	i	i	i	i	i	.	.	.	.	.	.
Cc1ccccc1N(C(=O)CCC(=O)Nc1ccccn1)C(C(=O)NC(C)C)c1ccc(F)cc1 (stereo unspecified)	-3	i	i	i	i	i	.	.	.	.	.	.
CCOc1ccc(N(CC)C(=O)CCS(=O)(=O)c2cccc3nonc23)cc1	-3	i	i	i	i	i	.	.	.	.	.	.
O=C(Nc1ncc([N+](=O)[O-])s1)c1cccc([N+](=O)[O-])c1	35	i	i	i	i	i	.	.	.	.	.	.
CCN(CCCc1ccccc1)CCCc1ccccc1	7	i	i	i	i	i	.	.	.	.	.	.
CCN(CC)CCNC(=O)Cc1nn(Cc2ccccc2)c(=O)c2ccccc12	-5	i	i	i	i	i	.	.	.	.	.	.
CCCCN(CCCC)CC(O)CN(c1cc([N+](=O)[O-])ccc1OC)S(=O)(=O)c1ccccc1 (stereo unspecified)	6	i	-10*	i	i	i	.	.	.	.	67%*	i	TRPC4 sel inh 2=28%*;TRPC4 spec=i;HEK293 MPD ctr 2-1=i;HEK293 MPD ctr-1=0.2%*
CN(C)CCCNc1ccc(-c2nn(C)c(=O)c3ccccc23)cc1[N+](=O)[O-]	-5	i	-7.9*	i	i	i	.	.	.	.	i	i	TRPC4 sel inh 2=44%*;TRPC4 spec=-26%*;HEK293 MPD ctr 2-1=i;HEK293 MPD ctr-1=-244%*
Cc1c(C)n(CCN(C)C)c2ccc(C(=O)OCCN(C)C)cc12	-2	i	-7.1*	i	i	i	-153%*	i	-32%*	75%*	56%*	i
CSCc1ccc(C(=O)NCc2ccc(F)cc2)cc1	5	i	i	i	i	i	.	.	.	.	.	.
